Experimental data as given in ChEMBL document CHEMBL1145384, “Novel C-6 fluorinated acyclic side chain pyrimidine derivatives: synthesis, (1)H and (13)C NMR conformational studies, and antiviral and cytostatic evaluations” (J Med Chem, 2007).
Activity calls are given as the source filed them. No cut-off for these calls is given here.

What was measured:
Coxsackievirus B4 = assay: Antiviral activity against coxsackie B4 virus in HeLa cells assessed as reduction of virus plaque formation after 7 days; assay type: functional, organism-based; details: Enterovirus B, 168 h
HeLa = assay: Growth inhibition of HeLa cells after 72 hrs by MTT assay; assay type: functional, cell-based; details: Homo sapiens
Summary of the method: (§1)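 Tumor lines grown as monolayers in DMEM with 10% FBS, 2 mM L-glutamine and penicillin. Freshly diluted compounds added, solvent tested at matching concentrations; after 72 h growth measured by MTT. IC50 obtained by linear regression of concentrations bracketing 50% growth; mean of three separate experiments.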

Human betaherpesvirus 5 [1] = assay: Antiviral activity against human cytomegalovirus AD169 in HEL cells assessed as reduction of plaque formation after 7 days; assay type: functional, organism-based; details: Human betaherpesvirus 5, AD169, HEL, 168 h
Summary of the method: (§2)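 Confluent HEL fibroblasts infected with HCMV (Davis or AD-169) at 100 PFU per well; after 2 h adsorption, residual virus removed and medium with serial compound concentrations added (duplicate wells). Incubated 7 days; EC50 taken as concentration reducing plaque formation by 50%.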

HEp-2 = assay: Growth inhibition of Hep2 cells after 72 hrs by MTT assay; assay type: functional, cell-based; details: Homo sapiens, HEp-2, 72 h; summary of the method: as §1
MCF7 = assay: Growth inhibition of MCF7 cells after 72 hrs by MTT assay; assay type: functional, cell-based; details: Homo sapiens, MCF7, 72 h; summary of the method: as §1
Human alphaherpesvirus 3 [2] = assay: Antiviral activity against thymidine kinase deficient Varicella-Zoster virus 07/1 assessed as reduction of plaque formation; assay type: functional, organism-based; details: Human alphaherpesvirus 3, 07/1
Summary of the method: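 Plaque reduction assay in HEL cells against TK+ (OKA) and TK- (07/1) VZV strains; virus input 100 PFU; EC50 as concentration giving 50% plaque reduction.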

Human respirovirus 3 = assay: Antiviral activity against parainfluenza 3 virus in Vero cells assessed as reduction of virus plaque formation after 7 days; assay type: functional, organism-based; details: Human respirovirus 3, Vero, 168 h
Sindbis virus = assay: Antiviral activity against sindbis virus in Vero cells assessed as reduction of virus plaque formation after 7 days; assay type: functional, organism-based; details: 168 h
[3] = system: Mammalian orthoreovirus 1; assay: Antiviral activity against reovirus1 virus in Vero cells assessed as reduction of virus plaque formation after 7 days; assay type: functional, organism-based; details: Mammalian orthoreovirus 1, Vero, 168 h
SW-620 = assay: Growth inhibition of SW620 cells after 72 hrs by MTT assay; assay type: functional, cell-based; details: Homo sapiens, SW-620, 72 h; summary of the method: as §1
MIA PaCa-2 = assay: Growth inhibition of MiaPaCa2 cells after 72 hrs by MTT assay; assay type: functional, cell-based; details: Homo sapiens, MIA PaCa-2, 72 h; summary of the method: as §1
[4] = Cytotoxicity against HEL cells assessed as cell growth after 7 days; assay type: cell-based; details: human
WI-38 = assay: Growth inhibition of human WI38 fibroblasts at 0.1 uM after 72 hrs by MTT assay; assay type: functional, cell-based
L1210 = assay: Growth inhibition of mouse L1210 cells after 72 hrs by MTT assay; assay type: functional, cell-based; details: L1210, 72 h
[5] = Cytotoxicity against HEL cells assessed as cell morphology after 7 days; assay type: cell-based; details: human
Summary of the method: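 Uninfected confluent HEL cultures exposed to compounds; MCC recorded as lowest concentration producing a microscopically detectable alteration of normal cell morphology at day 7.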

[6] = Growth inhibition of human Molt4/C8 cells after 72 hrs by MTT assay; assay type: functional, cell-based; details: MOLT-4, 72 h
Punta Toro virus = assay: Antiviral activity against Punta Toro virus in Vero cells assessed as reduction of virus plaque formation after 7 days; assay type: functional, organism-based; details: 168 h
Human alphaherpesvirus 3 [7] = assay: Antiviral activity against thymidine kinase expressing Varicella-Zoster virus OKA assessed as reduction of plaque formation; assay type: functional, organism-based; details: Human alphaherpesvirus 3, OKA
CCRF-CEM = assay: Growth inhibition of human CEM cells after 72 hrs by MTT assay; assay type: functional, cell-based
Human betaherpesvirus 5 [8] = assay: Antiviral activity against human cytomegalovirus Davis in HEL cells assessed as reduction of plaque formation after 7days; assay type: functional, organism-based; details: Human betaherpesvirus 5, Davis, 168 h; summary of the method: as §2

## COc1nc(CBr)c(Br)c(OC)n1
Coxsackievirus B4
  EC50: > 40 µM
HeLa
  IC50: 18 µM
Human betaherpesvirus 5 [1]
  EC50: > 100 µM
HEp-2
  IC50: 7 µM
MCF7
  IC50: 8 µM
Human alphaherpesvirus 3 [2]
  EC50: > 100 µM
Human respirovirus 3
  EC50: > 8 µM
Sindbis virus
  EC50: > 8 µM
[3]
  EC50: > 8 µM
SW-620
  IC50: 1 µM
MIA PaCa-2
  IC50: 2 µM
[4]
  CC50 at 168 h: 38.7 µM
WI-38
  Activity: inactive
L1210
  IC50: 38 µM
[5]
  MCC at 168 h: > 100 µM
[6]
  IC50: 97 µM
Punta Toro virus
  EC50: > 8 µM
Human alphaherpesvirus 3 [7]
  EC50: > 100 µM
CCRF-CEM
  IC50: 28 µM
Human betaherpesvirus 5 [8]
  EC50: > 100 µM

## COc1cc(CC(C)(O)Cc2ccccc2F)nc(OC)n1 (centres undefined)
Coxsackievirus B4
  EC50: > 200 µM
HeLa
  IC50: > 200 µM
Human betaherpesvirus 5 [1]
  EC50: > 100 µM
HEp-2
  IC50: > 200 µM
MCF7
  IC50: > 200 µM
Human alphaherpesvirus 3 [2]
  EC50: > 100 µM
Human respirovirus 3
  EC50: > 130 µM
Sindbis virus
  EC50: > 130 µM
[3]
  EC50: > 130 µM
SW-620
  IC50: > 200 µM
MIA PaCa-2
  IC50: > 200 µM
[4]
  CC50 at 168 h: > 100 µM
L1210
  IC50: > 200 µM
[5]
  MCC at 168 h: ≥ 100 µM
[6]
  IC50: 79 µM
Punta Toro virus
  EC50: > 130 µM
Human alphaherpesvirus 3 [7]
  EC50: > 100 µM
CCRF-CEM
  IC50: 156 µM
Human betaherpesvirus 5 [8]
  EC50: > 100 µM

## COc1cc(CC(C)(O)c2ccc(F)cc2)nc(OC)n1 (centres undefined)
Coxsackievirus B4
  EC50: 40 µM
HeLa
  IC50: > 100 µM
Human betaherpesvirus 5 [1]
  EC50: > 100 µM
HEp-2
  IC50: > 100 µM
MCF7
  IC50: > 100 µM
Human alphaherpesvirus 3 [2]
  EC50: > 100 µM
Human respirovirus 3
  EC50: 120 µM
Sindbis virus
  EC50: > 200 µM
[3]
  EC50: 200 µM
SW-620
  IC50: > 100 µM
MIA PaCa-2
  IC50: > 100 µM
[4]
  CC50 at 168 h: > 100 µM
L1210
  IC50: > 200 µM
[5]
  MCC at 168 h: > 100 µM
[6]
  IC50: > 200 µM
Punta Toro virus
  EC50: 120 µM
Human alphaherpesvirus 3 [7]
  EC50: > 100 µM
CCRF-CEM
  IC50: > 200 µM
Human betaherpesvirus 5 [8]
  EC50: 59 µM

## COc1cc(/C=C(/O)c2ccc(F)cc2)nc(OC)n1
Coxsackievirus B4
  EC50: 24 µM
HeLa
  IC50: > 100 µM
Human betaherpesvirus 5 [1]
  EC50: > 100 µM
HEp-2
  IC50: > 100 µM
MCF7
  IC50: ≥ 100 µM
Human alphaherpesvirus 3 [2]
  EC50: > 20 µM
Human respirovirus 3
  EC50: > 200 µM
Sindbis virus
  EC50: 200 µM
[3]
  EC50: > 200 µM
SW-620
  IC50: ≥ 100 µM
MIA PaCa-2
  IC50: > 100 µM
[4]
  CC50 at 168 h: > 100 µM
L1210
  IC50: > 200 µM
[5]
  MCC at 168 h: > 100 µM
[6]
  IC50: > 200 µM
Punta Toro virus
  EC50: > 200 µM
Human alphaherpesvirus 3 [7]
  EC50: > 100 µM
CCRF-CEM
  IC50: 192 µM
Human betaherpesvirus 5 [8]
  EC50: 38 µM

## COc1cc(CC(C)(O)C(F)(F)F)nc(OC)n1 (centres undefined)
Coxsackievirus B4
  EC50: > 200 µM
HeLa
  IC50: > 200 µM
Human betaherpesvirus 5 [1]
  EC50: > 100 µM
HEp-2
  IC50: > 200 µM
MCF7
  IC50: > 200 µM
Human alphaherpesvirus 3 [2]
  EC50: > 100 µM
Human respirovirus 3
  EC50: > 200 µM
Sindbis virus
  EC50: > 200 µM
[3]
  EC50: > 200 µM
SW-620
  IC50: > 200 µM
MIA PaCa-2
  IC50: > 200 µM
[4]
  CC50 at 168 h: > 100 µM
L1210
  IC50: > 200 µM
[5]
  MCC at 168 h: > 100 µM
[6]
  IC50: > 200 µM
Punta Toro virus
  EC50: > 200 µM
Human alphaherpesvirus 3 [7]
  EC50: > 100 µM
CCRF-CEM
  IC50: > 200 µM
Human betaherpesvirus 5 [8]
  EC50: > 100 µM

## CC(O)(CF)Cc1cc(O)nc(O)n1 (centres undefined)
Coxsackievirus B4
  EC50: > 200 µM
HeLa
  IC50: > 200 µM
Human betaherpesvirus 5 [1]
  EC50: > 100 µM
HEp-2
  IC50: > 200 µM
MCF7
  IC50: > 200 µM
Human alphaherpesvirus 3 [2]
  EC50: > 100 µM
Human respirovirus 3
  EC50: > 196 µM
Sindbis virus
  EC50: > 196 µM
[3]
  EC50: > 196 µM
SW-620
  IC50: > 200 µM
MIA PaCa-2
  IC50: > 200 µM
[4]
  CC50 at 168 h: > 100 µM
L1210
  IC50: > 200 µM
[5]
  MCC at 168 h: > 100 µM
[6]
  IC50: > 200 µM
Punta Toro virus
  EC50: > 196 µM
Human alphaherpesvirus 3 [7]
  EC50: > 100 µM
CCRF-CEM
  IC50: > 200 µM
Human betaherpesvirus 5 [8]
  EC50: > 100 µM

## CC(O)(Cc1cc(O)nc(O)n1)C(F)(F)F (centres undefined)
Coxsackievirus B4
  EC50: > 200 µM
HeLa
  IC50: > 100 µM
Human betaherpesvirus 5 [1]
  EC50: > 100 µM
HEp-2
  IC50: > 100 µM
MCF7
  IC50: > 100 µM
Human alphaherpesvirus 3 [2]
  EC50: > 100 µM
Human respirovirus 3
  EC50: > 200 µM
Sindbis virus
  EC50: > 200 µM
[3]
  EC50: > 200 µM
SW-620
  IC50: > 100 µM
MIA PaCa-2
  IC50: > 100 µM
[4]
  CC50 at 168 h: > 100 µM
L1210
  IC50: > 500 µM
[5]
  MCC at 168 h: > 100 µM
[6]
  IC50: > 500 µM
Punta Toro virus
  EC50: > 200 µM
Human alphaherpesvirus 3 [7]
  EC50: > 100 µM
CCRF-CEM
  IC50: > 500 µM
Human betaherpesvirus 5 [8]
  EC50: > 100 µM
